According to ChEMBL document CHEMBL4706708, “Improving the solubility of anti-proliferative thieno[2,3-b]quinoline-2-carboxamides” (Bioorg Med Chem, 2021):
Converted amounts (≈) assume the structure as drawn.

System: HCT-116
Test: Antiproliferative activity against human HCT-116 cells assessed as cell growth at 1 uM measured after 3 days by [3H]-thymidine incorporation assay relative to control
Format: functional
Details: HCT-116, 72 h, time 3 day, read-out: Activity
Summary of the method: (§1)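 HCT116 and MDA-MB-231 cells from ATCC, seeded at 3000 cells/well, exposed to inhibitor for three days; 0.04 µCi 3H-thymidine added per well 5 h before harvest onto glass fibre filters, incorporation counted by scintillation and expressed relative to untreated controls. Triplicate wells, at least two independent experiments. Single-point screen at 1 µM; IC50 determined from varying concentrations.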
`Nc1c(C(=O)Nc2cccc(Cl)c2)sc2nc3c(cc12)CN(Cc1ccccc1)CC3` showed a growth at 1 µM of 89.9%. With `Cc1ccccc1NC(=O)c1sc2nc3c(cc2c1N)CN(Cc1ccccc1)CC3` the growth at 1 µM was 96.4%. Compound `COc1ccc(NC(=O)c2sc3nc4c(cc3c2N)CN(Cc2ccccc2)CC4)cc1` has a growth at 1 µM of 87.4%. `CC(=O)c1cc2c(N)c(C(=O)Nc3ccccc3Cl)sc2nc1C` showed a growth at 1 µM of 87.3%. For `CN1CCc2nc3sc(C(=O)Nc4ccccc4)c(N)c3cc2C1`, the growth at 1 µM was 100%. With `Nc1c(C(=O)Nc2ccc3c(c2)OCCO3)sc2nc3c(cc12)CN(Cc1ccccc1)CC3` the growth at 1 µM was 83.2%. In the case of `CC(=O)c1cc2c(N)c(C(=O)Nc3cccc(C(F)(F)F)c3C)sc2nc1C`, the growth at 1 µM is reported as 106%. `Nc1c(C(=O)Nc2cccc3ncccc23)sc2nc3c(cc12)C(=O)CCC3` showed a growth at 1 µM of 96.3%. Work on `CC(=O)c1cc2c(N)c(C(=O)Nc3cncc4ccccc34)sc2nc1C` yielded a growth at 1 µM of 96.2%. `COc1cccc(NC(=O)c2sc3nc4c(cc3c2N)CN(Cc2ccccc2)CC4)c1` showed a growth at 1 µM of 85.2%. With `CC(=O)c1cc2c(N)c(C(=O)Nc3cccc4ccncc34)sc2nc1C` the growth at 1 µM was 108%. `Nc1c(C(=O)Nc2cncc3ccccc23)sc2nc3c(cc12)C(=O)CCC3` showed a growth at 1 µM of 97.8%. `Nc1c(C(=O)Nc2ccccn2)sc2nc3c(cc12)C(=O)CCC3` showed a growth at 1 µM of 10.2%. In the case of `Nc1c(C(=O)Nc2ccccc2)sc2nc3c(cc12)CN(C(=O)OCc1ccccc1)CC3`, the growth at 1 µM is reported as 3.1%. In the case of `Nc1c(C(=O)Nc2ccccc2)sc2nc3c(cc12)CNCC3`, the growth at 1 µM is reported as 100%.

System: MDA-MB-231
Test: Antiproliferative activity against human MDA-MB-231 cells assessed as cell growth at 1 uM measured after 3 days by [3H]-thymidine incorporation assay relative to control
Format: functional
Details: MDA-MB-231, 72 h, time 3 day, read-out: Activity
Summary of the method: as §1
Compound `Nc1c(C(=O)Nc2cccc(Cl)c2)sc2nc3c(cc12)CN(Cc1ccccc1)CC3` has a growth at 1 µM of 80.5%. With `Cc1ccccc1NC(=O)c1sc2nc3c(cc2c1N)CN(Cc1ccccc1)CC3` the growth at 1 µM was 109%. Work on `COc1ccc(NC(=O)c2sc3nc4c(cc3c2N)CN(Cc2ccccc2)CC4)cc1` yielded a growth at 1 µM of 94.1%. Work on `CC(=O)c1cc2c(N)c(C(=O)Nc3ccccc3Cl)sc2nc1C` yielded a growth at 1 µM of 99.6%. Compound `CN1CCc2nc3sc(C(=O)Nc4ccccc4)c(N)c3cc2C1` has a growth at 1 µM of 91.2%. In the case of `Nc1c(C(=O)Nc2ccc3c(c2)OCCO3)sc2nc3c(cc12)CN(Cc1ccccc1)CC3`, the growth at 1 µM is reported as 94.9%. For `CC(=O)c1cc2c(N)c(C(=O)Nc3cccc(C(F)(F)F)c3C)sc2nc1C`, the growth at 1 µM was 67.7%. `Nc1c(C(=O)Nc2cccc3ncccc23)sc2nc3c(cc12)C(=O)CCC3` showed a growth at 1 µM of 96.9%. Work on `CC(=O)c1cc2c(N)c(C(=O)Nc3cncc4ccccc34)sc2nc1C` yielded a growth at 1 µM of 105%. In the case of `COc1cccc(NC(=O)c2sc3nc4c(cc3c2N)CN(Cc2ccccc2)CC4)c1`, the growth at 1 µM is reported as 90.7%. Work on `CC(=O)c1cc2c(N)c(C(=O)Nc3cccc4ccncc34)sc2nc1C` yielded a growth at 1 µM of 101%. `Nc1c(C(=O)Nc2cncc3ccccc23)sc2nc3c(cc12)C(=O)CCC3` showed a growth at 1 µM of 111%. With `Nc1c(C(=O)Nc2ccccn2)sc2nc3c(cc12)C(=O)CCC3` the growth at 1 µM was 27%. For `Nc1c(C(=O)Nc2ccccc2)sc2nc3c(cc12)CN(C(=O)OCc1ccccc1)CC3`, the growth at 1 µM was 17.5%. For `Nc1c(C(=O)Nc2ccccc2)sc2nc3c(cc12)CNCC3`, the growth at 1 µM was 89.7%.

System: not listed separately
Test: Thermodynamic solubility of compound in water measured after 15 mins RP-HPLC analysis
Format: physicochemical
Details: read-out: Therm_solubility
In the case of `Nc1c(C(=O)Nc2cccc(Cl)c2)sc2nc3c(cc12)CN(Cc1ccccc1)CC3`, the solubility thermodynamic at 0.25 h is reported as 0.213 µg/mL (≈ 0.474 µM). `Cc1ccccc1NC(=O)c1sc2nc3c(cc2c1N)CN(Cc1ccccc1)CC3` gave a solubility thermodynamic at 0.25 h of 0.26 µg/mL (≈ 0.607 µM). `COc1ccc(NC(=O)c2sc3nc4c(cc3c2N)CN(Cc2ccccc2)CC4)cc1` showed a solubility thermodynamic at 0.25 h of 0.197 µg/mL (≈ 0.443 µM). In the case of `CC(=O)c1cc2c(N)c(C(=O)Nc3ccccc3Cl)sc2nc1C`, the solubility thermodynamic at 0.25 h is reported as 0.13 µg/mL (≈ 0.361 µM). In the case of `Nc1c(C(=O)Nc2ccc3c(c2)OCCO3)sc2nc3c(cc12)CN(Cc1ccccc1)CC3`, the solubility thermodynamic at 0.25 h is reported as 0.7 µg/mL (≈ 1.48 µM). Compound `CC(=O)c1cc2c(N)c(C(=O)Nc3cccc(C(F)(F)F)c3C)sc2nc1C` has a solubility thermodynamic at 0.25 h of 1.17 µg/mL (≈ 2.87 µM). For `Nc1c(C(=O)Nc2cccc3ncccc23)sc2nc3c(cc12)C(=O)CCC3`, the solubility thermodynamic at 0.25 h was 0.41 µg/mL (≈ 1.06 µM). In the case of `CC(=O)c1cc2c(N)c(C(=O)Nc3cncc4ccccc34)sc2nc1C`, the solubility thermodynamic at 0.25 h is reported as 0.09 µg/mL (≈ 0.239 µM). `COc1cccc(NC(=O)c2sc3nc4c(cc3c2N)CN(Cc2ccccc2)CC4)c1` gave a solubility thermodynamic at 0.25 h of 0.3 µg/mL (≈ 0.675 µM). In the case of `CC(=O)c1cc2c(N)c(C(=O)Nc3cccc4ccncc34)sc2nc1C`, the solubility thermodynamic at 0.25 h is reported as 1.06 µg/mL (≈ 2.82 µM). `Nc1c(C(=O)Nc2cncc3ccccc23)sc2nc3c(cc12)C(=O)CCC3` gave a solubility thermodynamic at 0.25 h of 0.71 µg/mL (≈ 1.83 µM). For `Nc1c(C(=O)Nc2ccccn2)sc2nc3c(cc12)C(=O)CCC3`, the solubility thermodynamic at 0.25 h was 0.64 µg/mL (≈ 1.89 µM). `Nc1c(C(=O)Nc2ccccc2)sc2nc3c(cc12)CN(C(=O)OCc1ccccc1)CC3` gave a solubility thermodynamic at 0.25 h of 1.93 µg/mL (≈ 4.21 µM). With `Nc1c(C(=O)Nc2ccccc2)sc2nc3c(cc12)CNCC3` the solubility thermodynamic at 0.25 h was 40.5 µg/mL (≈ 125 µM).
